Consider one molecule from publication PMC6407133 (Journal of the American Chemical Society, 2018).

Read-outs that look alike come from different tables or passages of the source.

One assay deals with P. berghei. Put plainly: Plasmodium berghei mouse model of infection. Format: in vivo. Particulars: CD1 mice, 50 mg/kg once daily for 4 days, intravenous.
The next assay concerns P. falciparum W2. Put plainly: P. falciparum replication assay. Format: cell-based, Plasmodium falciparum. Particulars: read-out: 72 h EC50 Pf; 72 h treatment, no washout; P. falciparum W2 ring stage.
For assay [1], the system named is non-confluent human foreskin fibroblast (HFF) cells. Description: Cell viability assay in mammalian cells. Format: cell-based. Particulars: non-confluent HFFs. The essentials: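 Nontransformed primary human foreskin fibroblasts, Mycoplasma-tested, seeded nonconfluent at 2500 cells/well less than 24 h before dosing. Test compound dose–response dilutions in media applied for 1 h (then washed out) or 72 h. Viability read by CellTiter-Blue. EC50 values are the mean of n = 9 cultures from three independent experiments run in triplicate.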

Take `CC(C)C[C@@H](/C=C/S(C)(=O)=O)NC(=O)[C@H](CC(C)C)NC(=O)[C@H](Cc1c[nH]c2ccccc12)NC(=O)CN1CCOCC1` [WLL-vs]: the “reduction of parasites on day 4” value in the assay with P. berghei amounted to 98%. For the same molecule, the EC50 in the assay on P. falciparum W2 was found to be 15 ± 5 nM; in assay [1] (read-out: 1 h EC50 HFF, 1 h treatment) it was 65500 ± 15200 nM; in assay [1] (read-out: 72 h EC50 HFF, 72 h treatment), 1520 ± 410 nM.
